The source made the active and inactive calls. The calls are words filed in the database; no cut-off is given here.
Experiments:
HEK293 [1] = test: Cellular uptake in human HEK293 cells at 0.5 to 10 uM after 8 hrs by flow cytometric analysis; assay type: ADME, cell-based; details: hek293, 8 h
Summary of the method: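 Cells plated at 5 × 10^4 per well and treated next day with ligand at […] for 8 h. Then trypsinized, resuspended in PBS and analysed by flow cytometry (488 nm excitation, FL3 680 nm, log scale), at least 10,000 cells per sample. Uptake read from intrinsic ligand red fluorescence.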

HEK293 [2] = test: Cellular uptake in human HEK293 cells at 0.5 to 10 uM after 10 mins to 8 hrs by flow cytometric analysis; assay type: ADME, cell-based; details: hek293, 10 µM
Summary of the method: (§1)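 Flow cytometric uptake of 10 μM ligand over time (15 min, 1, 2, 6, 8 h; T24, and up to 8 h in NIH 3T3 and 293). Cells plated at 5 × 10^4 per well the day before. Ligand fluorescence detected in FL3 (680 nm), at least 10,000 cells acquired.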

T-24 [3] = test: Binding affinity to HRAS G-quadruplex DNA in human T24 cells assessed as reduction in p21HRAS level at 5 uM after 48 hrs by immunoblotting analysis; assay type: cell-based
Summary of the method: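 T24 cells treated with 5 μM ligand for 48 or 72 h. Lysates (30 μg) run on 12% SDS-PAGE and immunoblotted with monoclonal anti-HRAS and β-actin antibodies, with HRP detection. HRAS level = (p21HRAS/β-actin treated)/(p21HRAS/β-actin untreated) × 100.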

Homo sapiens [4] = species on record: Homo sapiens; test: Binding affinity to 32mer duplex DNA (unknown origin) at 5 uM by UV-vis titration
NIH3T3 = test: Cellular uptake in mouse NIH/3T3 cells after 4 hrs by FACS flow cytometric analysis in presence of dynasore; assay type: ADME, cell-based; details: nih3t3, 4 h
T-24 [5] = test: Cellular uptake in human T24 cells at 0.5 to 10 uM after 10 mins to 8 hrs by flow cytometric analysis; assay type: ADME, cell-based; details: t-24, 10 µM; summary of the method: as §1
Homo sapiens [6] = species on record: Homo sapiens; test: Thermal stabilization of human telomeric G-quadruplex FAM-TTAGGGTTAGGGTTAGGGTTAGGG-TAMRA DNA assessed as melting temperature at 1:1 DNA:ligand ratio by FRET assay
Summary of the method: (§2)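 Telomeric quadruplex (TTAGGG)4, 200 nM, dual-labelled, in 100 mM KCl, Tris-HCl buffer. Melted with ligand at r = 1, 2, 3, 4 or 5 ([ligand]/[quadruplex]). Samples equilibrated 5 min at 20 °C, then heated in 1 °C/min steps to 95 °C; TM read from the donor/acceptor emission.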

Homo sapiens [7] = species on record: Homo sapiens; test: Thermal stabilization of human telomeric G-quadruplex FAM-TTAGGGTTAGGGTTAGGGTTAGGG-TAMRA DNA assessed as melting temperature at 1:5 DNA:ligand ratio by FRET assay; summary of the method: as §2
Homo sapiens [8] = species on record: Homo sapiens; test: Thermal stabilization of human telomeric G-quadruplex FAM-TTAGGGTTAGGGTTAGGGTTAGGG-TAMRA DNA assessed as melting temperature at 1:4 DNA:ligand ratio by FRET assay; summary of the method: as §2
Homo sapiens [9] = species on record: Homo sapiens; test: Thermal stabilization of human telomeric G-quadruplex FAM-TTAGGGTTAGGGTTAGGGTTAGGG-TAMRA DNA assessed as melting temperature at 1:3 DNA:ligand ratio by FRET assay; summary of the method: as §2
T-24 [10] = test: Cellular uptake in human T24 cells assessed as accumulation in nucleoplasm at 2.5 uM after 2 hrs by propidium iodide staining-based confocal microscopic analysis; assay type: ADME, cell-based; details: t-24, 2 h
Summary of the method: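 T24 cells plated (3 × 10^5) on coverslips and treated after 24 h with 2.5 μM ligand for 2 h. Fixed in 3% paraformaldehyde and permeabilized with Triton X-100. Cytoplasm immunostained for DRP1 with FITC secondary; nuclei stained with propidium iodide plus RNase A. Ligand red fluorescence excited at 543 nm; confocal Z-sections at 2 μm intervals.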

Homo sapiens [11] = species on record: Homo sapiens; test: Thermal stabilization of human telomeric G-quadruplex FAM-TTAGGGTTAGGGTTAGGGTTAGGG-TAMRA DNA assessed as melting temperature at 1:2 DNA:ligand ratio by FRET assay; summary of the method: as §2

SMILES | Drug uptake (HEK293 [1]) | Drug uptake (HEK293 [2]) | Activity (T-24 [3]) | Activity (Homo sapiens [4]) | Drug uptake (NIH3T3) | Drug uptake (T-24 [5]) | Tm (Homo sapiens [6]) [°C] | Tm (Homo sapiens [7]) [°C] | Tm (Homo sapiens [8]) [°C] | Tm (Homo sapiens [9]) [°C] | Drug uptake (T-24 [10]) | Tm (Homo sapiens [11]) [°C]
N=C(N)NCCNc1c2c(c(NCCNC(=N)N)c3sccc13)C(=O)c1ccccc1C2=O | Active | Active | Active | Active | Active | Active |  |  |  |  |  | 
N=C(N)NCCCNc1c2c(c(NCCNC(=N)N)c3sccc13)C(=O)c1ccccc1C2=O |  |  |  |  | Active |  |  |  |  |  |  | 
N=C(N)NCCCCNc1c2c(c(NCCCCNC(=N)N)c3sccc13)C(=O)c1ccccc1C2=O |  |  | Active |  |  |  | 58.5 | 83.7 | 81.1 | 79.1 | Active | 76.3
